# The source made the active and inactive calls.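 Rule for the calls, unless noted: active = viability at or under a set limit in both replicates, limit being median viability minus 3 SD (cut at about 48% in these data, passing the limit was not always enough); inconclusive = at or under the limit in just one replicate; inactive = at or above the limit in both replicates.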
# Tests used:
# [1] = HUVEC growth inhibition – cell-based, human, primary screen (AID 575;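 active = viability at or below 30% in both replicate assays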;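 note: 100% = median of untreated cell wells with 0.1% DMSO on each plate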); settings: HUVEC proliferation, CellTiter-Glo luminescence, 72 h; at 10 µM; stronger effect = lower value
# How it was run: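 Test system: primary human umbilical vein endothelial cells; medium: endothelial basal medium with 2% FBS plus growth supplements; dosing: 10 µM compound only; times: 72 h treatment at 37 °C; signal: CTG luminescence; read-out: % viability relative to median vehicle-well signal on each plate; control set: vehicle and MePR control wells; plate: 384-well, collagen-coated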
# [2] = H69AR cell proliferation blockers – human, duplicate replicates, primary screen (AID 580); settings: H69AR lung tumor cells viability, ATP luminescence, 72 h; at 10 µM; stronger effect = lower value;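 note: 100% = mean luminescence of untreated wells and 0% = no signal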
# [3] = MRP1 drug-resistance reversers in H69AR cells – cell-based, doxorubicin co-treatment, pilot screen (AID 601;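 active = viability loss from added drug above about 55%, and viability with drug at most 40%, in both replicates, limit read from the data, passing the limit was not always enough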); settings: CellTiter-Glo, 72 h, at 10 µM; for differential viability (reversal): stronger effect = higher value
# [4] = yeast transport mutant growth inhibition pilot in 384-well plates, post-Golgi transport modulator project (AID 636; in the data active = inhibition above about 31%); settings: absorbance 615 nm, about 18 h, stronger effect = higher value
# [5] = growth suppression of yeast trafficking mutant, preliminary HTS, modulators of trafficking downstream of Golgi apparatus project, 1536-format plate, OD 615 nm (AID 637; in the data active = inhibition above about 30%); settings: yeast transport mutant growth, absorbance 615 nm, 18 h; stronger effect = higher value
# [6] = H69AR cells + 2 uM doxorubicin, measured here: viability with 2 uM doxorubicin, stronger effect = lower value
# [7] = H69AR cells, compound alone cytotoxicity
Compound,viability [1],viability [2],differential viability (reversal) ([3]; H69AR cells + 2 uM doxorubicin),"viability [3, 6]","viability [3, 7]",inhibition [4],inhibition [5]
COc1ccc(-c2nnc(-c3ccc(N)cc3)o2)cc1,95.9% (inactive),88.3% (inactive),-2.75% (inactive),91.1%,88.3%,-4.13% (inactive),3.81% (inactive)
CCc1ccc2[nH]c(=O)c(C(c3nnnn3CC3CCCO3)N3CCCc4ccccc43)cc2c1 (stereo not given),88.5% (inactive),91.8% (inactive),-6.4% (inactive),98.2%,91.8%,-7.2% (inactive),-1.9% (inactive)
O=C(O)CCc1ccc(-c2ccccc2)n1CC(=O)O,88.9% (inactive),93% (inactive),1.87% (inactive),91.1%,93%,-1.43% (inactive),12.5% (inactive)
CCOc1ccc(-c2nc(C#N)c(N3CCN(C)CC3)o2)cc1,82.1% (inactive),97.6% (inactive),0.87% (inactive),96.7%,97.6%,-1.6% (inactive),11.3% (inactive)
Cn1c(=O)[nH]c(=O)c2c1nc(NC1CCCCC1)n2CC(=O)NC1CCCCC1,99.5% (inactive),94.7% (inactive),14.6% (inactive),80.1%,94.7%,-7.6% (inactive),5.87% (inactive)
CN1/C(=C\C(=O)Nc2cccnc2)c2ccccc2CC1(C)C,99.3% (inactive),86.5% (inactive),-4.08% (inactive),90.6%,86.5%,-4.4% (inactive),-0.95% (inactive)
O=C(NC1CCCC1)c1cc(-c2cccs2)on1,90.4% (inactive),88.6% (inactive),8.04% (inactive),80.6%,88.6%,-4.21% (inactive),3.17% (inactive)
COc1cccc(C(=O)CSc2nnc(COc3cccc4cccnc34)o2)c1,90.3% (inactive),81% (inactive),-2.74% (inactive),83.7%,81%,4.87% (inactive),-7.94% (inactive)
C=CCn1c(=O)[nH]c2cc(C(=O)N3CCN(c4ccc(C(C)=O)cc4)CC3)ccc2c1=O,68.5% (inactive),92.4% (inactive),13.4% (inactive),79%,92.4%,-1.97% (inactive),-5.71% (inactive)
Cn1c(=O)c2c(nc(SCC(=O)NCc3ccc4c(c3)OCO4)n2Cc2ccccc2)n(C)c1=O,93.4% (inactive),92.6% (inactive),-7.06% (inactive),99.7%,92.6%,0.26% (inactive),-4.13% (inactive)
CCCCc1cc(=O)oc2c(CN3CCCC3)c(O)c(Cl)cc12,98.2% (inactive),96.6% (inactive),3.32% (inactive),93.3%,96.6%,-3.16% (inactive),3.33% (inactive)
O=C(CN1C(=O)COc2ccccc21)NCCN1CCc2ccccc2C1,79.1% (inactive),92.9% (inactive),-3.52% (inactive),96.4%,92.9%,-4.68% (inactive),-1.59% (inactive)
O=C(CSc1nnc2c3cc(F)ccc3nc(-c3ccccc3)n12)N1CCOCC1,77% (inactive),72.6% (inactive),0.06% (inactive),72.5%,72.6%,0.27% (inactive),1.59% (inactive)
O=C(O)c1cnn2c1NC(c1ccc(F)cc1)CC2C(F)(F)F (stereo not given),90.8% (inactive),97.6% (inactive),9.29% (inactive),88.3%,97.6%,-6.32% (inactive),4.92% (inactive)
Clc1ccccc1-c1nnc2sc(-c3ccccn3)nn12,93.8% (inactive),86.3% (inactive),8.48% (inactive),77.8%,86.3%,-1.97% (inactive),4.6% (inactive)
Cc1ccc(Nc2nnns2)cc1C,84.6% (inactive),99.8% (inactive),10.1% (inactive),89.7%,99.8%,-1.04% (inactive),-3.02% (inactive)
Nc1c(C(=O)NCCN2CCOCC2)c2nc3ccccc3nc2n1-c1ccc2c(c1)OCO2,51.9% (inactive),18.1% (active),-8.75% (inactive),26.8%,18.1%,-6.27% (inactive),6.19% (inactive)
N#CCCn1cnc2ccccc21,108% (inactive),104% (inactive),3.56% (inactive),100%,104%,0.52% (inactive),-3.97% (inactive)
C1=CC2CC1CC2CN1CCN(c2ccccc2)CC1 (stereo not given),97.7% (inactive),91.8% (inactive),-2.94% (inactive),94.8%,91.8%,1.45% (inactive),-1.27% (inactive)
CC1CCN(CCC(=O)Nc2ccc(Br)cc2)CC1,88.6% (inactive),89.2% (inactive),8.88% (inactive),80.4%,89.2%,-4.47% (inactive),0.32% (inactive)

# — PubChem BioAssay
